Source: ChEMBL document CHEMBL1157704, “Potent activity against K562 cells by polyamide-seco-CBI conjugates targeting histone H4 genes” (Bioorg Med Chem, 2010)

Key:
Assay type in all cases: functional
K562 [1] = assay: Effect on PSMB6 gene expression in human K562 cells assessed as change in mRNA transcript expression at 10 nM after 48 hrs by DNA microarray analysis relative to control
Summary of the method: (§1)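 K562 CML cells (b3a2 Bcr-Abl) in standard ATCC-recommended culture, exposed once to 10 nM conjugate and harvested at 48 h. Untreated controls were also collected at 48 h. Transcripts were profiled on Human Gene 1.0 ST whole-genome oligonucleotide arrays, and each treated level was expressed relative to the untreated control, with a cutoff of at least twofold change.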

K562 [2] = assay: Effect on UBE2W gene expression in human K562 cells assessed as change in mRNA transcript expression at 10 nM after 48 hrs by DNA microarray analysis relative to control
Summary of the method: (§2)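 K562 CML cells (b3a2 Bcr-Abl) kept under standard culture conditions were exposed to 10 nM conjugate and harvested at 6, 12, 24 and 48 h. Untreated controls were harvested at 48 h. Whole-transcript oligonucleotide microarray profiling was done, and changes of at least twofold versus control were scored.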

K562 [3] = assay: Effect on AMN1 gene expression in human K562 cells assessed as change in mRNA transcript expression at 10 nM after 48 hrs by DNA microarray analysis relative to control
Summary of the method: (§3)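 Transcripts were profiled on Affymetrix GeneChip Human Gene 1.0 ST arrays in K562 cells treated at 10 nM. Treated cells were collected at 6, 12, 24 and 48 h; untreated controls were collected at 48 h. Transcripts changed at least twofold versus control were scored.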

K562 [4] = assay: Effect on LPHN3 gene expression in human K562 cells assessed as change in mRNA transcript expression at 10 nM after 48 hrs by DNA microarray analysis relative to control; summary of the method: as §1
K562 [5] = assay: Effect on SUPT3H gene expression in human K562 cells assessed as change in mRNA transcript expression at 10 nM after 48 hrs by DNA microarray analysis relative to control; summary of the method: as §1
K562 [6] = assay: Effect on PPP1R15A gene expression in human K562 cells assessed as change in mRNA transcript expression at 10 nM after 48 hrs by DNA microarray analysis relative to control; summary of the method: as §1
K562 [7] = assay: Induction of apoptosis in human K562 cells assessed as viable cells at 125 nM after 48 hrs by annexin-V FITC and propidium iodide staining-based FACS analysis; details: K562, 48 h, read-out: Activity
Summary of the method: (§4)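 K562 cells were exposed to conjugate in culture medium for 48 h, then stained with annexin V-FITC plus propidium iodide. Cell populations were quantified by flow cytometry.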

K562 [8] = assay: Induction of apoptosis in human K562 cells assessed as late apoptotic cells at 125 nM after 48 hrs by annexin-V FITC and propidium iodide staining-based FACS analysis; summary of the method: as §4
K562 [9] = assay: Effect on HIST1H4K gene expression in human K562 cells assessed as down-regulation of mRNA transcript expression at 10 nM after 48 hrs by DNA microarray analysis relative to control; summary of the method: as §1
K562 [10] = assay: Effect on EIF4B gene expression in human K562 cells assessed as change in mRNA transcript expression at 10 nM after 48 hrs by DNA microarray analysis relative to control; summary of the method: as §3
K562 [11] = assay: Effect on S100A4 gene expression in human K562 cells assessed as change in mRNA transcript expression at 10 nM after 48 hrs by DNA microarray analysis relative to control; summary of the method: as §1
K562 [12] = assay: Effect on RNU5E gene expression in human K562 cells assessed as change in mRNA transcript expression at 10 nM after 48 hrs by DNA microarray analysis relative to control; summary of the method: as §1
K562 [13] = assay: Effect on NTS gene expression in human K562 cells assessed as change in mRNA transcript expression at 10 nM after 48 hrs by DNA microarray analysis relative to control; summary of the method: as §1
K562 [14] = assay: Induction of apoptosis in human K562 cells assessed as non-viable necrotic cells at 250 nM after 48 hrs by annexin-V FITC and propidium iodide staining-based FACS analysis
Summary of the method: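 Treated K562 cells […] stained with Annexin V-FITC/propidium iodide. Apoptosis was scored by two-dimensional flow cytometry at a core FACS facility.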

K562 [15] = assay: Effect on ANKRD20B gene expression in human K562 cells assessed as change in mRNA transcript expression at 10 nM after 48 hrs by DNA microarray analysis relative to control; summary of the method: as §3
K562 [16] = assay: Effect on GPR56 gene expression in human K562 cells assessed as change in mRNA transcript expression at 10 nM after 48 hrs by DNA microarray analysis relative to control; summary of the method: as §3
K562 [17] = assay: Effect on ITGA2B gene expression in human K562 cells assessed as change in mRNA transcript expression at 10 nM after 48 hrs by DNA microarray analysis relative to control; summary of the method: as §1
K562 [18] = assay: Effect on LGALS3BP gene expression in human K562 cells assessed as change in mRNA transcript expression at 10 nM after 48 hrs by DNA microarray analysis relative to control; summary of the method: as §1
K562 [19] = assay: Effect on ATP1B2 gene expression in human K562 cells assessed as change in mRNA transcript expression at 10 nM after 48 hrs by DNA microarray analysis relative to control; summary of the method: as §3
K562 [20] = assay: Effect on SLFN14 gene expression in human K562 cells assessed as change in mRNA transcript expression at 10 nM after 48 hrs by DNA microarray analysis relative to control; summary of the method: as §1
K562 [21] = assay: Effect on CD226 gene expression in human K562 cells assessed as change in mRNA transcript expression at 10 nM after 48 hrs by DNA microarray analysis relative to control; summary of the method: as §3
K562 [22] = assay: Effect on INPP5D gene expression in human K562 cells assessed as change in mRNA transcript expression at 10 nM after 48 hrs by DNA microarray analysis relative to control; summary of the method: as §1
K562 [23] = assay: Effect on HIST2H2B gene expression in human K562 cells assessed as change in mRNA transcript expression at 10 nM after 48 hrs by DNA microarray analysis relative to control; summary of the method: as §1
K562 [24] = assay: Effect on PYROXD1 gene expression in human K562 cells assessed as change in mRNA transcript expression at 10 nM after 48 hrs by DNA microarray analysis relative to control; summary of the method: as §1
K562 [25] = assay: Effect on HTR1F gene expression in human K562 cells assessed as change in mRNA transcript expression at 10 nM after 48 hrs by DNA microarray analysis relative to control; summary of the method: as §1
K562 [26] = assay: Effect on HIST1H2BL gene expression in human K562 cells assessed as change in mRNA transcript expression at 10 nM after 48 hrs by DNA microarray analysis relative to control; summary of the method: as §3
K562 [27] = assay: Effect on HIST1H3D gene expression in human K562 cells assessed as change in mRNA transcript expression at 10 nM after 48 hrs by DNA microarray analysis relative to control; summary of the method: as §3
K562 [28] = assay: Effect on IMMP2L gene expression in human K562 cells assessed as change in mRNA transcript expression at 10 nM after 48 hrs by DNA microarray analysis relative to control; summary of the method: as §1
K562 [29] = assay: Effect on TPK1 gene expression in human K562 cells assessed as change in mRNA transcript expression at 10 nM after 48 hrs by DNA microarray analysis relative to control; summary of the method: as §2

## CC(=O)Nc1cn(C)c(C(=O)Nc2cn(C)c(C(=O)NCCC(=O)Nc3cn(C)c(C(=O)NCCCC(=O)Nc4cc(C(=O)Nc5cn(C)c(C(=O)Nc6ccc7[nH]c(C(=O)N8CC(CCl)c9c8cc(O)c8ccccc98)cc7c6)n5)n(C)c4)n3)n2)n1 (centres undefined)
K562 [1]
  fold change (FC): >=2
K562 [2]
  fold change (FC): >=2
K562 [3]
  fold change (FC): >=2
K562 [4]
  fold change (FC): >=2
K562 [5]
  fold change (FC): >=2
K562 [6]
  fold change (FC): >=2
K562 [7]
  viability at 0.125 µM: 80.3%
K562 [8]
  Activity: 9.21%
K562 [9]
  fold change (FC): 2.71
K562 [10]
  fold change (FC): >=2
K562 [11]
  fold change (FC): >=2
K562 [12]
  fold change (FC): >=2
K562 [13]
  fold change (FC): >=2
K562 [14]
  Activity: 2.58%
K562 [15]
  fold change (FC): >=2
K562 [16]
  fold change (FC): >=2
K562 [17]
  fold change (FC): >=2
K562 [18]
  fold change (FC): >=2
K562 [19]
  fold change (FC): >=2
K562 [20]
  fold change (FC): >=2
K562 [21]
  fold change (FC): >=2
K562 [22]
  fold change (FC): >=2
K562 [23]
  fold change (FC): >=2
K562 [24]
  fold change (FC): >=2
K562 [25]
  fold change (FC): >=2
K562 [26]
  fold change (FC): >=2
K562 [27]
  fold change (FC): >=2
K562 [28]
  fold change (FC): >=2
K562 [29]
  fold change (FC): >=2
